Assay results reported in BindingDB's records for doi:10.1021/np070447m (2008).

How the values were obtained:
Ephrin type-B receptor 4 = molecular target: T1, Ephrin type-B receptor 4 (Homo sapiens, UniProt P54760); assay: Inhibition of recombinant EPHB4
T1 sequence (P54760 whole entry): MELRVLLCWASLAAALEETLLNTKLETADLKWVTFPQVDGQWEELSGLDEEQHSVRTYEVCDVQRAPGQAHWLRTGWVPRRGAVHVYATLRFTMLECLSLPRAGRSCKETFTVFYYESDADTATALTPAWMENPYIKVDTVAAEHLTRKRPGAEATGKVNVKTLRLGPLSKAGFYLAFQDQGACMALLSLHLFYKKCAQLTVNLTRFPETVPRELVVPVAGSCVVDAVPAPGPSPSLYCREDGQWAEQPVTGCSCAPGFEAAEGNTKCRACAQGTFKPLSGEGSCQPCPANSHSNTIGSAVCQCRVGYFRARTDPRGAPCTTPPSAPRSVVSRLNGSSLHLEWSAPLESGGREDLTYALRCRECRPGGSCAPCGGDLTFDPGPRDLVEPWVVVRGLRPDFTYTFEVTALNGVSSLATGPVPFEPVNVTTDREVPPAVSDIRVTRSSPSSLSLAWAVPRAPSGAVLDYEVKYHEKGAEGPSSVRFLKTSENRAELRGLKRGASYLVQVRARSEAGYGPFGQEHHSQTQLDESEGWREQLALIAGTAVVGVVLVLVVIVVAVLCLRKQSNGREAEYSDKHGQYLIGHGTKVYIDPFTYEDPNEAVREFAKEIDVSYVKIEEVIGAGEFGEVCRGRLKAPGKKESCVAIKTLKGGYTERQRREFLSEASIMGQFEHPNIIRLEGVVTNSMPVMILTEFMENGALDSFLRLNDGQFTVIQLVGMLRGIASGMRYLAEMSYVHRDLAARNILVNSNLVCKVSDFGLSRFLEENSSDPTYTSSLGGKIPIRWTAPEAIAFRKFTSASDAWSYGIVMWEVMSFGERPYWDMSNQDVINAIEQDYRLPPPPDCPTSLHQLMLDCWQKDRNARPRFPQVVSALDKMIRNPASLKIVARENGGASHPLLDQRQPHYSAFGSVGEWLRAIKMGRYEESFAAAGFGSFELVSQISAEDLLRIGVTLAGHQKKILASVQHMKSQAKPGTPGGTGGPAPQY
In short: (§1)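 Purified recombinant kinase, 50 µL reaction. 1 µM [γ-33P]-ATP with substrate; compound added in 10% DMSO. Tested over several concentrations; IC50 in g/mL.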

Angiopoietin-1 receptor = Angiopoietin-1 receptor (Homo sapiens, UniProt Q02763); assay: Inhibition of recombinant TIE2
[1] = molecular target: Vascular endothelial growth factor receptor 3 (Homo sapiens, UniProt P35916); assay: Inhibition of recombinant VEGFR3; in short: as §1
[2] = molecular target: T2, NUAK family SNF1-like kinase 1 (Homo sapiens, UniProt O60285); assay: Inhibition of recombinant ARK5
T2 sequence (O60285 whole entry): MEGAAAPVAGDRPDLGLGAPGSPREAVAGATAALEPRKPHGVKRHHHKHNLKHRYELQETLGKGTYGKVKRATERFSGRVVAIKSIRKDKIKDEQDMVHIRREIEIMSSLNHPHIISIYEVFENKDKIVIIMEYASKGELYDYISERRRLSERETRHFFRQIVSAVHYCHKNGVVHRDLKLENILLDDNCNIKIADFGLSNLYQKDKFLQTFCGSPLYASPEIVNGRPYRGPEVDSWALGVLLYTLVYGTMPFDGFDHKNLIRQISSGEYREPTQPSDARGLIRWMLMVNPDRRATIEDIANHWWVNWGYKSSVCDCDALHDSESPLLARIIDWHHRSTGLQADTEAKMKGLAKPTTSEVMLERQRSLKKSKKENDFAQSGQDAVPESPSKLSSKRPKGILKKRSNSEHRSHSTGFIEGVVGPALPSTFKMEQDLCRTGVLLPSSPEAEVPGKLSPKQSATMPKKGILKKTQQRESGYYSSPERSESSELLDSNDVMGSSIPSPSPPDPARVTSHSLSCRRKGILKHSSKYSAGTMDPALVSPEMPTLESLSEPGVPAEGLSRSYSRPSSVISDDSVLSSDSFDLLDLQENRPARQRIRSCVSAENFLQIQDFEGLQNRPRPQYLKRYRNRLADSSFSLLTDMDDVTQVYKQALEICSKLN

[3] = molecular target: Cyclin-dependent kinase 4/G1/S-specific cyclin-D1 (Homo sapiens, UniProt P11802); assay: Inhibition of recombinant CDK4/CycD1
[4] = molecular target: Cyclin-dependent kinase 2 (Homo sapiens, UniProt P24941); assay: Inhibition of recombinant CDK2/CycA; in short: as §1
[5] = molecular target: Vascular endothelial growth factor receptor 2 (Homo sapiens, UniProt P35968); assay: Inhibition of recombinant VEGFR2; in short: as §1
[6] = molecular target: Receptor tyrosine-protein kinase erbB-2 (Homo sapiens, UniProt P04626); assay: Inhibition of recombinant ERBB2
[7] = molecular target: Proto-oncogene tyrosine-protein kinase Src (Homo sapiens, UniProt P12931); assay: Inhibition of recombinant SRC; in short: as §1
[8] = molecular target: Serine/threonine-protein kinase PLK1 (Homo sapiens, UniProt P53350); assay: Inhibition of recombinant PLK1
[9] = molecular target: Hepatocyte growth factor receptor (Homo sapiens, UniProt P08581); assay: Inhibition of recombinant MET
Focal adhesion kinase 1 = Focal adhesion kinase 1 (Homo sapiens, UniProt Q05397); assay: Inhibition of recombinant FAK
[10] = molecular target: Serine/threonine-protein kinase B-raf (Homo sapiens, UniProt P15056, V600E); assay: Inhibition of recombinant B-RAF-V600E mutant; in short: as §1
[11] = molecular target: Casein kinase II subunit alpha (Homo sapiens, UniProt P68400); assay: Inhibition of recombinant CK2alpha1; in short: as §1
[12] = molecular target: Mitogen-activated protein kinase kinase kinase 8 (Homo sapiens, UniProt P41279); assay: Inhibition of recombinant COT
[13] = molecular target: Platelet-derived growth factor receptor beta (Homo sapiens, UniProt P09619); assay: Inhibition of recombinant PDGFRbeta
Insulin receptor = Insulin receptor (Homo sapiens, UniProt P06213); assay: Inhibition of recombinant INSR

Serine/threonine-protein kinase B-raf, sequence (P15056 2-766 V600E limits assumed): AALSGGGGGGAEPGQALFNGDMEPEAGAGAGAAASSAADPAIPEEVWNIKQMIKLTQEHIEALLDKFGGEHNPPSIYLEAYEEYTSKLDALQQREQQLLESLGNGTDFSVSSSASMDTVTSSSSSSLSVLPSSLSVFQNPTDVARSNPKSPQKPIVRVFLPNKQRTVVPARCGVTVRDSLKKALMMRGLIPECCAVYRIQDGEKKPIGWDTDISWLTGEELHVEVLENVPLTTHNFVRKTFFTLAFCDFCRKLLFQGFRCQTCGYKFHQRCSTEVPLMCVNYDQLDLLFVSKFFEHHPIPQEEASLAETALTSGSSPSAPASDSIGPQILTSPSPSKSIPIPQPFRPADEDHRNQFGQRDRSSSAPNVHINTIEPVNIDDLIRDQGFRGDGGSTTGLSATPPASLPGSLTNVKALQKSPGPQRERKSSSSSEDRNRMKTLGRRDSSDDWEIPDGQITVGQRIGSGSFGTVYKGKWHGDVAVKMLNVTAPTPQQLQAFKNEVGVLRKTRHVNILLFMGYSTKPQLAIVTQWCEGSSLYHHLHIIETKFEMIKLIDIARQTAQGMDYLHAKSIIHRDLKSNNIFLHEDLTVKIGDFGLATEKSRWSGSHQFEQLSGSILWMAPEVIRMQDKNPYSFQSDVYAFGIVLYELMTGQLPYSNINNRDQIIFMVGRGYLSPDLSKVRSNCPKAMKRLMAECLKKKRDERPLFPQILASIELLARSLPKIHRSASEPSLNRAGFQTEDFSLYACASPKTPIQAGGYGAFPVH
Cyclin-dependent kinase 4/G1/S-specific cyclin-D1, sequence (P11802 whole entry): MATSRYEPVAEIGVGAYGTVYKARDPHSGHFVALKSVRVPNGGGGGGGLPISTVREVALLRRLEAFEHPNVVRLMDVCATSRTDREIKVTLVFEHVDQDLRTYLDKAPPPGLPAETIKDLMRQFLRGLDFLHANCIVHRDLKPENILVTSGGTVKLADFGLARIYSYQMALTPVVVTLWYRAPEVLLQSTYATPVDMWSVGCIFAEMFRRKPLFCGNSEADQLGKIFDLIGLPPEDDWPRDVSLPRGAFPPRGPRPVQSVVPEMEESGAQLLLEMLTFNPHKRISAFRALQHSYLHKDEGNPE
Cyclin-dependent kinase 4/G1/S-specific cyclin-D1, sequence (P24385 whole entry, further chain): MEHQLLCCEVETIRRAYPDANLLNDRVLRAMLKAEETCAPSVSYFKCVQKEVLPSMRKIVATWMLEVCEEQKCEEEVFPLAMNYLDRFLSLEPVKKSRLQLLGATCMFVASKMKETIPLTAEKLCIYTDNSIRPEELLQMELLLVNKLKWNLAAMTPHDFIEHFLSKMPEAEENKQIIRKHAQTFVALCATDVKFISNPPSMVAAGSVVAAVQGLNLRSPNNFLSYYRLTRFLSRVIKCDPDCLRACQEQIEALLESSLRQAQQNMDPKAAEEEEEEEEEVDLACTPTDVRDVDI
Serine/threonine-protein kinase PLK1, sequence (P53350 whole entry): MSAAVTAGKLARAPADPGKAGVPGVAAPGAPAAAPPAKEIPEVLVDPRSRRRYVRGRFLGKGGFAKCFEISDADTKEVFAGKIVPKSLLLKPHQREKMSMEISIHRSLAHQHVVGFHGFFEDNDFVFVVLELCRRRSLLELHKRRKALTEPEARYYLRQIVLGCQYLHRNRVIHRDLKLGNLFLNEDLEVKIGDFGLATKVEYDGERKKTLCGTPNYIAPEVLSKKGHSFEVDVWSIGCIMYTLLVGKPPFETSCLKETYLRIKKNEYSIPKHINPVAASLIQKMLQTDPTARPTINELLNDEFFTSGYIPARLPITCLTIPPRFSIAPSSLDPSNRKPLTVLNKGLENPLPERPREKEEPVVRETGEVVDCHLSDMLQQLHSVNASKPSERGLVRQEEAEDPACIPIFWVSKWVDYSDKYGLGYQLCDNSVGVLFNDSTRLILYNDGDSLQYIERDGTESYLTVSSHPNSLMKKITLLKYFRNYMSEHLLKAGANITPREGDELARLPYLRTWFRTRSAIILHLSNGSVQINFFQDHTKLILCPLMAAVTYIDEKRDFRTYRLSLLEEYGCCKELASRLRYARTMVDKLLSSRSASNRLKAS
Mitogen-activated protein kinase kinase kinase 8, sequence (P41279 whole entry): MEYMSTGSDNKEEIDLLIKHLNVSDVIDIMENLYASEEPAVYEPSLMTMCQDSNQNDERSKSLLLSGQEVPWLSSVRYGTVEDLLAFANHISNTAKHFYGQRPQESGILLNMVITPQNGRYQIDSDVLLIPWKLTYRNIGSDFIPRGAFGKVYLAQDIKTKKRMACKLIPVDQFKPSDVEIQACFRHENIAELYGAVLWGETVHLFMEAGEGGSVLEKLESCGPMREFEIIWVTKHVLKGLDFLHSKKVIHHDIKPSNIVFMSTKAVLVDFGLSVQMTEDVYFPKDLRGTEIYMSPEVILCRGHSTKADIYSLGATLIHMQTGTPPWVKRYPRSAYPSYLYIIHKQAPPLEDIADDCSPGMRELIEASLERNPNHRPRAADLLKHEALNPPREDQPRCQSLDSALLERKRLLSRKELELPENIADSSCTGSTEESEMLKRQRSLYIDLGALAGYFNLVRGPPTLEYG
Angiopoietin-1 receptor, sequence (Q02763 whole entry): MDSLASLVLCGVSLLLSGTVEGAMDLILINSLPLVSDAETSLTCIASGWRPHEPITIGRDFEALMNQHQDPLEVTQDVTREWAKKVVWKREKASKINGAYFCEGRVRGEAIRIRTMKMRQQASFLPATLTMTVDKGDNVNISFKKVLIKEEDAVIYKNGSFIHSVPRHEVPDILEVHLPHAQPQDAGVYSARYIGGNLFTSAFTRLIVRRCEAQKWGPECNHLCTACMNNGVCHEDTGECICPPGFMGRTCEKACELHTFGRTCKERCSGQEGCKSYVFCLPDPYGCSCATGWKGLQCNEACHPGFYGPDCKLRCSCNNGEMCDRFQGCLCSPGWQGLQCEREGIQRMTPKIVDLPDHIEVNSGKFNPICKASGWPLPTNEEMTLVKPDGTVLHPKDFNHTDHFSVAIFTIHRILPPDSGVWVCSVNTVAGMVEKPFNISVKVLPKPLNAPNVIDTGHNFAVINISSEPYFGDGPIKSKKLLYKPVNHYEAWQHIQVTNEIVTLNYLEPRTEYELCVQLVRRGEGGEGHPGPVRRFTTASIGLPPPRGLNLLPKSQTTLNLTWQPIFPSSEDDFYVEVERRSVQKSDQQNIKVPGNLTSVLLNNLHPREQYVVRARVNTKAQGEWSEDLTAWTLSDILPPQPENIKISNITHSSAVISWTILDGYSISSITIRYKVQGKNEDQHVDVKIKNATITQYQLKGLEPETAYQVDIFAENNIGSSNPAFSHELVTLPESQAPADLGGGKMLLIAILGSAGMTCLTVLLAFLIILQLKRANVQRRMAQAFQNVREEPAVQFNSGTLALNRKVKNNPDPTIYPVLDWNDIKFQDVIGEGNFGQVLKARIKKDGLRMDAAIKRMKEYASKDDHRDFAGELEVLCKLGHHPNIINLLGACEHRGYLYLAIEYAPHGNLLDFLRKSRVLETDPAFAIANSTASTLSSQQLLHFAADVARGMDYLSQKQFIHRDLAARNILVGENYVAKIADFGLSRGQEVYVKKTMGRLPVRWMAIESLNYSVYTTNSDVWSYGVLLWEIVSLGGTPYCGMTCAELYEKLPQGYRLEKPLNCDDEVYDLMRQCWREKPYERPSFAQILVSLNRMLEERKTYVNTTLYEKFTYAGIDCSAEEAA
Focal adhesion kinase 1, sequence (Q05397 whole entry): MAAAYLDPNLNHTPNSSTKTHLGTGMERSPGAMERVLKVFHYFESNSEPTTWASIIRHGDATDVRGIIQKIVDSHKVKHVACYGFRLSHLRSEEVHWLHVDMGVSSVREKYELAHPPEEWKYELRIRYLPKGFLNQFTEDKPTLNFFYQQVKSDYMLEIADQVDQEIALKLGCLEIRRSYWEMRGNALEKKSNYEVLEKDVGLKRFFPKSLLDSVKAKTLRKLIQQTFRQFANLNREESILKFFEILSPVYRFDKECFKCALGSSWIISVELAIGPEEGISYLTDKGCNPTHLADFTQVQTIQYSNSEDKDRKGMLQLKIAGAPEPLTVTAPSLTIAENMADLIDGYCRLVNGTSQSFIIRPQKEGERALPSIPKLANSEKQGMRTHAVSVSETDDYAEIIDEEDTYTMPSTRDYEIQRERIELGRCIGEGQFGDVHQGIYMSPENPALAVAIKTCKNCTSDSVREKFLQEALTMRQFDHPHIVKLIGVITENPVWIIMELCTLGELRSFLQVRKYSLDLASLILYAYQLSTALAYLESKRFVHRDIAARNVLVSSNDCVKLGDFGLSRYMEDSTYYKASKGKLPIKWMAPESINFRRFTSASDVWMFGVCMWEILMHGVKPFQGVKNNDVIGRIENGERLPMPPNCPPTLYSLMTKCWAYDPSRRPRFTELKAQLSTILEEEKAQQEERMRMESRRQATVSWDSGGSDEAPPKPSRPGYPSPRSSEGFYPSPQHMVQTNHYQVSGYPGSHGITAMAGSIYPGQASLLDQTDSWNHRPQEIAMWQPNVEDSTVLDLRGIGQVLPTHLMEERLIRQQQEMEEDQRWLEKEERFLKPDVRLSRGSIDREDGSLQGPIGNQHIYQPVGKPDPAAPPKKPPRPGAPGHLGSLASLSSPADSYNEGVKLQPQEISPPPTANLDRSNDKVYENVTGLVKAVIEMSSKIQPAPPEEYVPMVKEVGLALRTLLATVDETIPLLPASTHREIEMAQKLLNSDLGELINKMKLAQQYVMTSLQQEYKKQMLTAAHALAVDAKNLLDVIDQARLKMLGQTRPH
Casein kinase II subunit alpha, sequence (P68400 whole entry): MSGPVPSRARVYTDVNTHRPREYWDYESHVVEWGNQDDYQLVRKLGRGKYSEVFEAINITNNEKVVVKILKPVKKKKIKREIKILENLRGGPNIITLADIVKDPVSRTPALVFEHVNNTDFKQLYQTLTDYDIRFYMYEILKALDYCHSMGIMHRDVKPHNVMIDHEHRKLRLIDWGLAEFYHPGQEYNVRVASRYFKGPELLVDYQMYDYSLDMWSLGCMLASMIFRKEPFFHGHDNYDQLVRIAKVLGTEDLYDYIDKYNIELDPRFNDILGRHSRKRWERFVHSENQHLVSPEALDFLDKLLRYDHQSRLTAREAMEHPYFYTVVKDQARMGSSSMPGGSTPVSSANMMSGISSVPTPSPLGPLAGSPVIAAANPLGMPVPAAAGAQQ

SMILES | IC50 (Ephrin type-B receptor 4) | IC50 (Angiopoietin-1 receptor) | IC50 [1] | IC50 [2] | IC50 [3] | IC50 [4] | IC50 [5] | IC50 [6] | IC50 [7] | IC50 [8] | IC50 [9] | IC50 (Focal adhesion kinase 1) | IC50 [10] | IC50 [11] | IC50 [12] | IC50 [13] | IC50 (Insulin receptor)
COc1cc(O)c2c(c1)C1(OC2=O)C(=O)C(=O)CC1C (configuration not stated) [TALAROFLAVONE] | > 36.2 µM | > 36.2 µM | > 36.2 µM | > 36.2 µM | > 36.2 µM | > 36.2 µM | > 36.2 µM | > 36.2 µM | > 36.2 µM | > 36.2 µM | > 36.2 µM | > 36.2 µM | > 36.2 µM | > 36.2 µM | > 36.2 µM | – | –
COc1cc(O)c2c(c1)-c1cc(O)c(O)cc1COC2=O [Alterlactone] | > 34.6 µM | > 34.6 µM | > 34.6 µM | > 34.6 µM | > 34.6 µM | > 34.6 µM | > 34.6 µM | > 34.6 µM | > 34.6 µM | > 34.6 µM | > 34.6 µM | > 34.6 µM | > 34.6 µM | > 34.6 µM | > 34.6 µM | > 34.6 µM | > 34.6 µM
